This is an account of results in ChEMBL document CHEMBL3085774, “Design of novel potent inhibitors of human uridine phosphorylase-1: synthesis, inhibition studies, thermodynamics, and in vitro influence on 5-fluorouracil cytotoxicity” (J Med Chem, 2013).

SMILES strings stand for the structures. Calls of active or inactive are those of the source. No cut-off for these calls is given here. Bounds are passed on as bounds.

In one series the target is T1, Thymidine phosphorylase (Homo sapiens, UniProt P19971).
T1 sequence (P19971 whole entry): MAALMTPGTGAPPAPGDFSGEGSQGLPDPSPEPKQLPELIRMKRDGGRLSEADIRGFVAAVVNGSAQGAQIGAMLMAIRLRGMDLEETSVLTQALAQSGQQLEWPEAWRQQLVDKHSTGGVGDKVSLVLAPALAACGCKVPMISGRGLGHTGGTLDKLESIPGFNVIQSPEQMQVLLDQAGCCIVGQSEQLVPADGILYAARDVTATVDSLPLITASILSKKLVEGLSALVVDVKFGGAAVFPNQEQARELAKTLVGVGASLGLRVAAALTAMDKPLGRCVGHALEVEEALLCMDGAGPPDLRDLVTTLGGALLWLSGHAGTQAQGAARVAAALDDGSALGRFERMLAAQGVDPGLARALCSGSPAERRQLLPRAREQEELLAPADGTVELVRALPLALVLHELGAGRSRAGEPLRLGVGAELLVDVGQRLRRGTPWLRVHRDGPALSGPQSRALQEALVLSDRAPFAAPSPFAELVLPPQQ
Briefly: Inhibition of human thymidine phosphorylase.

In series [1] the target is T2, Uridine phosphorylase 1 (Homo sapiens, UniProt Q16831). Nature of the series: Inhibition of human recombinant UP1 expressed in Escherichia coli Rosetta (DE3) using URD and inorganic phosphate as substrate at 1 uM after 60 seconds by spectrophotometric analysis relative to control. A digest of the protocol: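 Assay mix: 100 mM Tris pH 7.4, 100 nM recombinant hUP1, uridine 50 μM and Pi 2 mM (their Km values), inhibitor 1 μM final. Run 60 s at 37 °C under initial-rate conditions, following A280 decrease as uridine converts to uracil. Percent inhibition relative to uninhibited activity; DMSO control at up to 1% final.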
Target sequence in this assay (Q16831 whole entry, looked up): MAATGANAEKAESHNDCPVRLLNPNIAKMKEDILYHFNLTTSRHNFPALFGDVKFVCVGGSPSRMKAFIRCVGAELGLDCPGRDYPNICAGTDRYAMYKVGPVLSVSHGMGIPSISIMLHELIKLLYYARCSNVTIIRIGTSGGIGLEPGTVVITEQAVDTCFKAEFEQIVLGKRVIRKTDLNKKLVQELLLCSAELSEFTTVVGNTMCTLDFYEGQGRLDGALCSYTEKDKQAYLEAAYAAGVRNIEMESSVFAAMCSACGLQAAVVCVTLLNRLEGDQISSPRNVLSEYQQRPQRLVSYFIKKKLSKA

Series [2] has as its target T2, Uridine phosphorylase 1. Nature of the series: Competitive inhibition of human recombinant UP1 expressed in Escherichia coli Rosetta (DE3) using URD as substrate by Lineweaver-Burk plot analysis. A digest of the protocol:
(§1)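 Uridine varied 20–600 μM with Pi fixed at 2 mM. Four inhibitor levels from 0.1 to 5 μM, 100 nM hUP1, 100 mM Tris pH 7.4, 37 °C. Uracil formation followed as the fall in A280 under initial-rate conditions. Kis from slopes and Kii from intercepts of Lineweaver–Burk plots; mode taken from line patterns. Duplicate measurements.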
Target sequence in this assay (Q16831 whole entry, looked up): as above

Series [3] addresses T2, Uridine phosphorylase 1. Nature of the series: Time dependent inhibition of human recombinant UP1 expressed in Escherichia coli Rosetta (DE3) using URD and inorganic phosphate as substrate at 1 uM by spectrophotometric analysis. Summed up: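 Enzyme (100 nM) preincubated with 1 μM inhibitor (final), then added to the standard reaction mix (Tris pH 7.4, 50 μM uridine, 2 mM Pi, 37 °C) at times up to 30 min. Change in initial velocity followed by A280 and percent inhibition calculated.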
Target sequence in this assay (Q16831 whole entry, looked up): as above

Series [4] has as its target T2, Uridine phosphorylase 1. Briefly: Binding affinity to human recombinant UP1-R1P binary complex expressed in Escherichia coli Rosetta (DE3) at 50 uM R1P by isothermal titration calorimetric analysis. A digest of the protocol:
(§2)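 ITC at 310.15 K (37 °C): 56 μM hUP1 in 50 mM Tris HCl pH 7.4, alone or as binary complex with 10 mM Pi or R1P (50–200 μM, final). One 0.5 μL injection (discarded), then 26 injections of 1.5 μL ligand. Dilution heats subtracted. Fit to one-set-of-sites model for ΔH°, Keq and n; ΔG° and ΔS° calculated.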
Target sequence in this assay (Q16831 whole entry): as the sequence (Q16831 whole entry, looked up) above

For series [5], the target named is T2, Uridine phosphorylase 1. Briefly: Uncompetitive inhibition of human recombinant UP1 expressed in Escherichia coli Rosetta (DE3) using inorganic phosphate as substrate by Lineweaver-Burk plot analysis. A digest of the protocol:
(§3)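 Pi varied 0.1–12 mM with uridine fixed at 50 μM. Four inhibitor levels (0.1–5 μM), 100 nM enzyme, 100 mM Tris pH 7.4, 37 °C. Initial rates read as decreasing A280. Kis from slopes and Kii from intercepts of Lineweaver–Burk plots; inhibition mode from line patterns. Duplicates.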
Target sequence in this assay (Q16831 whole entry, looked up): as above

The target of series [6] is T2, Uridine phosphorylase 1. Nature of the series: Non-competitive inhibition of human recombinant UP1 expressed in Escherichia coli Rosetta (DE3) using URD as substrate assessed as equilibrium dissociation constant for enzyme-substrate-inhibitor complex by Lineweaver-Burk plot analysis. A digest of the protocol:
as §1
Target sequence in this assay (Q16831 whole entry, looked up): as above

The target of series [7] is T2, Uridine phosphorylase 1. Nature of the series: Non-competitive inhibition of human recombinant UP1 expressed in Escherichia coli Rosetta (DE3) using inorganic phosphate as substrate assessed as equilibrium dissociation constant for enzyme-substrate-inhibitor complex by Lineweaver-Burk plot analysis. Summed up:
as §3
Target sequence in this assay (Q16831 whole entry, looked up): as above

Series [8] addresses T2, Uridine phosphorylase 1. Briefly: Non-competitive inhibition of human recombinant UP1 expressed in Escherichia coli Rosetta (DE3) using URD as substrate assessed as equilibrium dissociation constant for enzyme-inhibitor complex by Lineweaver-Burk plot analysis. A digest of the protocol:
as §1

Series [9] has as its target T2, Uridine phosphorylase 1. Nature of the series: Non-competitive inhibition of human recombinant UP1 expressed in Escherichia coli Rosetta (DE3) using inorganic phosphate as substrate assessed as equilibrium dissociation constant for enzyme-inhibitor complex by Lineweaver-Burk plot analysis. Summed up: as §3
Series [10] has as its system SW-620. Nature of the series: Cytotoxicity against human SW620 cells at 1 to 100 uM after 72 hrs by MTT assay. It is filed as functional, cell-based. A digest of the protocol: (§4)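 Cells seeded at 7 × 10³ per well, allowed to adhere 48 h (HaCat) or 24 h (HT-29, SW-620). Exposed 72 h to 1–100 μM compound, 37 °C, 5% CO2. MTT 10% (v/v) for 3 h; formazan dissolved in DMSO and read at 495 nm. Viability relative to untreated cells; controls of medium and 1% DMSO. Mean ± SEM of three experiments in quadruplicate.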

For series [11], the system named is SW-620. Nature of the series: Potentiation of 5-FU-induced cytotoxicity against human SW620 cells assessed as reduction in compound IC50 at 30 uM after 72 hrs by MTT assay relative to control. It is filed as functional. A digest of the protocol:
(§5)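 5-FU concentration–response over 72 h (HaCat 0.25–20 μM; HT-29 0.25–50 μM; SW-620 0.5–150 μM), with or without 30 μM inhibitor. Seeding and adhesion as for the viability assay. MTT read-out at 495 nm; 5-FU IC50 from semilog curves by nonlinear regression. Three independent experiments in quadruplicate; one-way ANOVA with Bonferroni test.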

Series [12] concerns HT-29. Briefly: Cytotoxicity against human HT-29 cells at 1 to 100 uM after 72 hrs by MTT assay. It is filed as functional, cell-based. A digest of the protocol: as §4
For series [13], the system named is HT-29. Briefly: Potentiation of 5-FU-induced cytotoxicity against human HT-29 cells assessed as reduction in compound IC50 at 30 uM after 72 hrs by MTT assay relative to control. It is filed as functional. Summed up:
as §5

Series [14] concerns HaCaT. Nature of the series: Cytotoxicity against human HaCaT cells at 1 to 100 uM after 72 hrs by MTT assay. Format: cell-based. A digest of the protocol:
as §4

For series [15], the system named is HaCaT. Briefly: Effect on 5-FU-induced cytotoxicity against human HaCaT cells at 30 uM after 72 hrs by MTT assay. Format: cell-based. A digest of the protocol:
as §5

The target of series [16] is T2, Uridine phosphorylase 1. Briefly: Induction of uridine phosphorylase-mediated drug metabolism in human liver.
A short description of series [17]: Half life in mouse plasma. Format: ADME, cell-free.
Series [18] can be described thus: Inhibition of mouse UPase by Dixon plot analysis.
For series [19], the target named is T2, Uridine phosphorylase 1. Nature of the series: Binding affinity to human recombinant UP1 expressed in Escherichia coli Rosetta (DE3) by isothermal titration calorimetric analysis. A digest of the protocol:
as §2
Target sequence in this assay (Q16831 whole entry): as the sequence (Q16831 whole entry, looked up) above

Series [20] has as its system HT-29. Nature of the series: Protection against 5-FU-induced cytotoxicity against human HT-29 cells assessed as increase in compound IC50 at 30 uM after 72 hrs by MTT assay relative to control.

With `Cc1c(CNC(CO)CO)c(O)[nH]c(=O)c1C#N`, the IC50 against Thymidine phosphorylase is greater than 100 µM. Further, the inhibition on Uridine phosphorylase 1 [1] is 82%. In addition, on Uridine phosphorylase 1 [2], the Kis turned out to be 94 nM. Besides, the inhibition result on Uridine phosphorylase 1 [3] was “inactive”. In addition, the dissociation constant (Kd) on Uridine phosphorylase 1 [4] came to 7 µM. For the same compound, at Uridine phosphorylase 1 [5], the Kii came out at 98 nM.

Consider `CCc1cc(O)[nH]c(=O)c1C#N`, for which the inhibition at Uridine phosphorylase 1 [1] came out at 25%.

For `N#Cc1ccc(O)[nH]c1=O`, on Thymidine phosphorylase, the IC50 is greater than 100 µM. Also, the Kii on Uridine phosphorylase 1 [6] is 2550 nM; on Uridine phosphorylase 1 [7], 666 nM. The inhibition on Uridine phosphorylase 1 [1] worked out at 67%. For the same compound, the Kis on Uridine phosphorylase 1 [8] turned out to be 2610 nM; at Uridine phosphorylase 1 [9] it was 565 nM. Further, the inhibition result at Uridine phosphorylase 1 [3] was “inactive”.

On to `CCCc1cc(O)[nH]c(=O)c1C#N`, for which the inhibition on Uridine phosphorylase 1 [1] worked out at 16%.

Consider `Cc1cc(O)[nH]c(=O)c1`, for which the inhibition on Uridine phosphorylase 1 [1] stood at 16%.

In turn, `Cc1c(CN(C)C)c(O)[nH]c(=O)c1C#N` yielded an IC50 at Thymidine phosphorylase greater than 100 µM. For the same compound, the inhibition at Uridine phosphorylase 1 [1] was determined as 81%. The Kis at Uridine phosphorylase 1 [2] was found to be 99 nM. Moreover, the inhibition result at Uridine phosphorylase 1 [3] is “inactive”. For the same compound, the Kii at Uridine phosphorylase 1 [5] came out at 107 nM.

Turning to `Cc1ccc(O)[nH]c1=O`, the inhibition at Uridine phosphorylase 1 [1] is 12%.

In turn, `Cc1cc(O)[nH]c(=O)c1C#N` had an IC50 on Thymidine phosphorylase greater than 100 µM. Also, the figures for the Kii at Uridine phosphorylase 1 [6] and at Uridine phosphorylase 1 [5] were 635 nM and 332 nM, respectively. Further, the inhibition on Uridine phosphorylase 1 [1] was 70%. Besides, the result with SW-620 [10], in the series with HT-29 [12] and in the series with HT-29 [13] was inactive. The “fold change (FC)” value with SW-620 [11] is given as 12. Besides, the Kis at Uridine phosphorylase 1 [8] is 375 nM. Further, the inhibition entry at Uridine phosphorylase 1 [3] is “inactive”. The Activity entry in the series on HaCaT [14] and with HaCaT [15] was “Non-toxic” throughout.

Take `O=c1cccc(O)[nH]1`: the inhibition at Uridine phosphorylase 1 [1] turned out to be 38%.

On Uridine phosphorylase 1 [16], `O=c1ccn([C@@H]2O[C@H](CO)[C@@H](O)[C@H]2O)c(=O)[nH]1` [URIDINE] showed a metabolised greater than 80%. The compound further gave a half-life in [17] of 2 min.

At Thymidine phosphorylase, `Cc1c(CNCC(O)CO)c(O)[nH]c(=O)c1C#N` (stereo not given) displayed an IC50 greater than 100 µM. At Uridine phosphorylase 1 [1], the inhibition stood at 78%. The Kis at Uridine phosphorylase 1 [2] is 109 nM. Further, the inhibition entry on Uridine phosphorylase 1 [3] is “inactive”. Also, the Kii on Uridine phosphorylase 1 [5] was 182 nM.

For the compound `O=c1[nH]c(=O)n(COCCO)cc1Cc1ccccc1`, affinity in series [18] was put at a Ki of 0.1 µM. In addition, the Kii on Uridine phosphorylase 1 [7] was found to be 317 nM. Further, in the series with HT-29 [13], the outcome was inactive. For the same compound, the Kis on Uridine phosphorylase 1 [2] came to 130 nM; on Uridine phosphorylase 1 [9], 547 nM. The Activity result with HaCaT [15] is “Non-toxic”. The Kd on Uridine phosphorylase 1 [19] amounted to 1.2 µM.

`Cc1c(CNCCO)c(O)[nH]c(=O)c1C#N` gave an IC50 against Thymidine phosphorylase greater than 100 µM. Besides, at Uridine phosphorylase 1 [1], the inhibition is 80%. The result in the series with SW-620 [10] and with HT-29 [12] was inactive. In addition, the “fold change (FC)” value in the series with SW-620 [11] was determined as 6; in the series on HT-29 [20], 9. On Uridine phosphorylase 1 [2], the Kis worked out at 68 nM. Further, the inhibition result at Uridine phosphorylase 1 [3] is “inactive”. Also, at Uridine phosphorylase 1 [5], the Kii was 127 nM. For the same compound, the Activity result with HaCaT [14] and in the series with HaCaT [15] was “Non-toxic” throughout.

Regarding `CCN(CC)Cc1c(O)[nH]c(=O)c(C#N)c1C`, the inhibition on Uridine phosphorylase 1 [1] is 25%.

As for `Cc1c(-c2ccccc2)c(O)[nH]c(=O)c1C#N`, the inhibition on Uridine phosphorylase 1 [1] worked out at 12%.

`Cc1c(Cc2ccccc2)c(O)[nH]c(=O)c1C#N`: the inhibition on Uridine phosphorylase 1 [1] turned out to be 43%.

For the compound `N#Cc1c(Cc2ccccc2)cc(O)[nH]c1=O`, the inhibition on Uridine phosphorylase 1 [1] worked out at 2%.

For `CC(C)c1cc(O)[nH]c(=O)c1C#N`, the inhibition at Uridine phosphorylase 1 [1] came to 31%.

On to `O=c1[nH]cc(CNCCO)c(=O)[nH]1`, for which the inhibition at Uridine phosphorylase 1 [1] is 2%.

`Cc1cc(O)[nH]c(=O)c1C`: the inhibition on Uridine phosphorylase 1 [1] amounted to 9.5%.

Turning to `Cc1c(CN2CCCCC2)c(O)[nH]c(=O)c1C#N`, on Uridine phosphorylase 1 [1], the inhibition worked out at 49%.

On to `N#Cc1c(-c2ccccc2)cc(O)[nH]c1=O`, for which the inhibition at Uridine phosphorylase 1 [1] is 42%.

As for `Cc1c(CN2CCOCC2)c(O)[nH]c(=O)c1C#N`, the inhibition at Uridine phosphorylase 1 [1] was 51%.
